Six compounds from PubChem BioAssay AID463147 (The Scripps Research Institute Molecular Screening Center, 2010) can be followed below.

The assay deals with Nuclear receptor ROR-gamma (Homo sapiens) (UniProt P51449). Nature of the assay: RORG inhibitors in reporter cells, late-stage follow-up, selectivity assay for RORA inverse agonist project, cell-based, luminescence, single concentration, HEK293T GAL4-RORg (AID 463147). As to conditions: HEK293T GAL4-RORg LBD luciferase reporter, 18-24 h; at 10 µM; hits give low values. The essentials:
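Signal: Luciferase luminescence from UAS reporter | Assay system: HEK293T cells co-transfected with GAL4 DBD–RORγ LBD fusion plus UAS-luciferase reporter | Incubation: 20 h compound exposure, cells replated 24 h post-transfection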

Structures are written as SMILES. The source made the active and inactive calls.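 How the source made its calls: active means fold change below 0.7, the computed hit cutoff; inactive means the rest.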

Chain of Nuclear receptor ROR-gamma (Homo sapiens) (P51449 whole entry, looked up, the tested form may be a part): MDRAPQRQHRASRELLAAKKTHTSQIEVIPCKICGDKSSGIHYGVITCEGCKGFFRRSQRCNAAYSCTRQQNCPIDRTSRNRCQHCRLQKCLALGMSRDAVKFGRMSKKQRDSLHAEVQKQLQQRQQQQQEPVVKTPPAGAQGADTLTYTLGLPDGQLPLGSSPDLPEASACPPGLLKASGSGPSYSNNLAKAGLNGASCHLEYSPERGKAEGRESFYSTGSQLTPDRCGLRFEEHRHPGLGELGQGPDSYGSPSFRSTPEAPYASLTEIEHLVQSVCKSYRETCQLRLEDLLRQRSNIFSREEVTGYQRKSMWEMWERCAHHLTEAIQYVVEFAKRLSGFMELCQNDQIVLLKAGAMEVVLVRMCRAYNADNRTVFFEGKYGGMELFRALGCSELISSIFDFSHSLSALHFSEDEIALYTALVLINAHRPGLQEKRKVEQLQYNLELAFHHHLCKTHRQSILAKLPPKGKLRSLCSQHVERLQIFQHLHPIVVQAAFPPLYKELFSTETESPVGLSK

With `O=C(Nc1ccc(C(O)(C(F)(F)F)C(F)(F)F)cc1)c1ccc(Cl)cc1`, the fold change was 0.873 (inactive).

`O=S(=O)(Nc1ccc(C(O)(C(F)(F)F)C(F)(F)F)cc1)c1cccs1`: the fold change is 0.91 (inactive).

For `O=C(Nc1ccc(C(O)(C(F)(F)F)C(F)(F)F)cc1)c1ccc(F)cc1Cl`, the fold change was 0.974 (inactive).

Take `O=C(Nc1ccc(C(O)(C(F)(F)F)C(F)(F)F)cc1)c1ccc(F)cc1F`: the fold change was 1.23 (inactive).

For the compound `O=C(Nc1ccc(C(O)(C(F)(F)F)C(F)(F)F)cc1)c1c(F)cccc1F`, the fold change is 1.06 (inactive).

Turning to `O=C(Nc1ccc(C(O)(C(F)(F)F)C(F)(F)F)cc1)c1ccccc1C(F)(F)F`, the fold change is 0.897 (inactive).
